Where a name gives a salt, the structure may show the parent alone. Activity calls are given as the source filed them. No cut-off for these calls is given here.
Legend:
[1] = tested on: OVCAR-3; test: Cytotoxicity against human OVCAR-3 cells assessed as reduction in cell viability measured after 72 hrs by MTS assay; assay type: functional, cell-based; details: OVCAR-3, 72 h
How it was run: (§1)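 Cells exposed to test substance for 72 h. Viability read by MTS-based absorbance assay (CellTiter 96 AQueous One Solution) relative to DMSO solvent control. Paclitaxel served as positive control.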

[2] = tested on: MDA-MB-435; test: Cytotoxicity against human MDAMB-435 cells assessed as reduction in cell viability measured after 72 hrs by MTS assay; assay type: functional, cell-based; details: MDA-MB-435, 72 h; how it was run: as §1
[3] = tested on: HCT-116; test: Cytotoxicity against human HCT-116 cells assessed as reduction in cell viability measured after 72 hrs by MTT assay; assay type: functional, cell-based; details: HCT-116, 72 h
How it was run: (§2)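 Cells grown at 37°C, 5% CO₂ (22Rv1 in RPMI 1640, HCT 116 in McCoy's; 10% FBS, penicillin/streptomycin). Trypsinized, 5000 cells/well seeded, 24 h attachment. DMSO stocks diluted in medium to final 100, 20, 4, 0.8, 0.16 and 0.032 μM; 0.5% DMSO vehicle control. After 72 h, MTT 0.5 mg/mL final for 3 h; formazan dissolved in DMSO, A570. Viability relative to DMSO control; duplicates, three independent experiments; IC50 calculated.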

[4] = tested on: CWR22R; test: Cytotoxicity against human 22Rv1 cells assessed as reduction in cell viability measured after 72 hrs by MTT assay; assay type: functional, cell-based; details: 22Rv1, 72 h; how it was run: as §2
[5] = tested on: Mycobacterium tuberculosis; test: Antitubercular activity against Mycobacterium tuberculosis H37Rv assessed as inhibition of bacterial growth upto 100 ug/ml; assay type: functional, organism-based; details: dose <= 100.0 µg/ml

Row | SMILES | IC50 [1] | IC50 [2] | IC50 [3] | IC50 [4] | Activity [5]
1 | CCCCCC[C@H](O)CCC[C@H](O)[C@H]1CC[C@H]([C@H]2CC[C@H]([C@H](O)CCCCCCCCC[C@@H](O)CCC3=C[C@H](C)OC3=O)O2)O1 | 4.5 µM | 4.4 µM | 1.8 µM | 8.2 µM | 
2 | CCCCCC[C@H](O)CCC[C@H](O)[C@H]1CC[C@H]([C@H]2CC[C@H]([C@H](O)CCCCCCCCCCCCC3=C[C@H](C)OC3=O)O2)O1 [SQUAMOCIN] | 4.5 µM | 4.6 µM | 1.2 µM | 6.4 µM | 
3 | CCCCCCCCCC[C@@H](O)[C@H]1CC[C@H]([C@H]2CC[C@H]([C@H](O)CCCCCCCCC[C@H](O)CCC3=C[C@H](C)OC3=O)O2)O1 [UVARIGRANDIN A] | 4.6 µM | 4.1 µM | 5.5 µM | 7 µM | 
4 | CCCCCC[C@H](O)CCC[C@H](O)[C@H]1CC[C@H]([C@H]2CC[C@H]([C@H](O)CCCCCCCCCCCCCCC3=C[C@H](C)OC3=O)O2)O1 | 4.4 µM | 4.5 µM | 1.2 µM | 5.6 µM | 
5 | CC(=O)O[C@H]1C(=O)[C@@]2(C)[C@H]([C@H](OC(=O)c3ccccc3)[C@]3(O)C[C@H](OC(=O)[C@H](O)[C@@H](NC(=O)c4ccccc4)c4ccccc4)C(C)=C1C3(C)C)[C@]1(OC(C)=O)CO[C@@H]1C[C@@H]2O [PACLITAXEL] | 0.0056 µM | 0.0026 µM |  |  | 
6 | CCCCCCCCCC[C@H](O)[C@H]1CC[C@H]([C@H]2CC[C@H]([C@H](O)CCCCCCCC[C@H](O)[C@H](O)CCC3=C[C@H](C)OC3=O)O2)O1 | > 10 µM | 4.6 µM | 15 µM | 8.3 µM | 
7 | CCCCCCCCCC[C@@H](O)[C@H]1CC[C@H]([C@H]2CC[C@H]([C@H](O)CCCCCCCC[C@H](O)[C@H](O)CCC3=C[C@H](C)OC3=O)O2)O1 | 3.7 µM | 4.4 µM | 2.7 µM | 5.5 µM | 
8 | COc1cc([C@@H]2c3cc4c(cc3[C@@H](O[C@@H]3O[C@@H]5CO[C@@H](C)O[C@H]5[C@H](O)[C@H]3O)[C@H]3COC(=O)[C@H]23)OCO4)cc(OC)c1O [ETOPOSIDE] |  |  | 1.8 µM | 2.3 µM | 
9 | CCCCCCCCCC[C@@H](O)[C@H]1CC[C@H]([C@H]2CC[C@H]([C@H](O)CCCCCCCCC[C@@H](O)CCC3=C[C@H](C)OC3=O)O2)O1 | 3.5 µM | 4.6 µM | 9.2 µM | 17.5 µM | inactive
10 | CC[C@]1(O)C[C@@H]2CN(CCc3c([nH]c4ccccc34)[C@@](C(=O)OC)(c3cc4c(cc3OC)N(C)[C@H]3[C@@](O)(C(=O)OC)[C@H](OC(C)=O)[C@]5(CC)C=CCN6CC[C@]43[C@@H]65)C2)C1 [VINBLASTINE SULFATE] |  |  | 0.001 µM | 0.001 µM | 
11 | CCCCCCCCCC[C@@H](O)[C@H]1CC[C@H]([C@H]2CC[C@H]([C@H](O)CCCCCCCCCCCCC3=C[C@H](C)OC3=O)O2)O1 [ISODESAACETYLUVARICIN] | > 10 µM | 4.1 µM | 2.8 µM | 7.8 µM | 
12 | CCCCCCCCCC[C@H](O)[C@H]1CC[C@H]([C@H]2CC[C@H]([C@H](O)CCCCCCCC[C@H](O)CCCC3=C[C@H](C)OC3=O)O2)O1 |  |  | 10 µM | 12.5 µM | 
13 | CCCCCCCCCC[C@H](O)[C@H]1CC[C@H]([C@H]2CC[C@H]([C@H](O)CCCCCCCCCCCCC3=C[C@H](C)OC3=O)O2)O1 [BULLANIN] | > 10 µM | 5.3 µM | 29.1 µM | 16.5 µM | 
